Experimental data from ChEMBL document CHEMBL1132712, “Bisphosphonate prodrugs: synthesis and in vitro evaluation of novel clodronic acid dianhydrides as bioreversible prodrugs of clodronate” (J Med Chem, 1999).

Tests used:
[1] = (§1) Rate data for enzymatic hydrolysis in 80% human serum at pH 7.4; Completely hydrolyzed during 1 min; format: ADME; conditions: pH 7.4, 1 min
[2] = The apparent partition coefficient at pH 7.4; format: physicochemical; conditions: octanol/water
How it was run: (§2)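 1-Octanol/phosphate buffer (50 mM, μ = 0.15) at pH 2.0 or 7.4. Prodrug (0.8–1.5 mg) in 1.0 mL buffer shaken with 5.0 mL octanol, 1 h at pH 7.4 or 5 min at pH 2.0. Phases separated by centrifugation. Aqueous concentration measured by HPLC before and after shaking. Triplicate, mean reported.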

[3] = The aqueous solubility in phosphate buffer; format: physicochemical; conditions: read-out: S
How it was run: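 Excess solid added to phosphate buffer (50 mM, μ = 0.15, pH 7.4) at room temperature and vortexed 30 min. pH checked and adjusted during solubilization. Suspension centrifuged and filtered (0.45 membrane). Filtrate quantified by HPLC.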

[4] = Rate data in phosphate buffer at pH 7.4; format: ADME
How it was run: (§3)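 Chemical hydrolysis at 37 °C in phosphate buffer (50 mM, μ = 0.15) at pH 2.0 or 7.4. Prodrug (12 mg) dissolved in preheated buffer. Samples withdrawn at intervals and assayed by HPLC. Pseudo-first-order rate constants calculated from the buffer hydrolysis data.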

[5] = species: Homo sapiens; assay: as §1; format: ADME, organism-based; conditions: pH 7.4, 1 min
[6] = Rate data in phosphate buffer at pH 2.0; format: ADME; how it was run: as §3
[7] = The apparent partition coefficient at pH 2.0; format: physicochemical; conditions: octanol/water; how it was run: as §2
[8] = (§4) Rate data for enzymatic hydrolysis in 80% human serum at pH 7.4; format: ADME
[9] = as §4; format: ADME, organism-based

With `CCCC(=O)OP(=O)([O-])C(Cl)(Cl)P(=O)([O-])OC(=O)CCC.[Na+].[Na+]` the K obs [1] was “Completely hydrolyzed during 1 min”, the logD [2] was -2.3 and the solubility [3] was 172 mg/mL. The K obs [4] was 0.00037 min⁻¹, the half-life [4] was 31.3 h and the T1/2 [5] was “Completely hydrolyzed during 1 min”. The K obs [6] was 0.014 min⁻¹, the half-life [6] was 0.817 h and the logD [7] was -1.9.

`CC(C)(C)C(=O)OP(=O)([O-])C(Cl)(Cl)P(=O)([O-])OC(=O)C(C)(C)C.[Na+].[Na+]` gave a logD [2] of -2.3, a solubility [3] of 23.5 mg/mL and a K obs [4] of 0.000015 min⁻¹. The half-life [4] was 790 h, the K obs [8] was 0.0035 min⁻¹ and the half-life [9] was 3.3 h. The K obs [6] was 0.0013 min⁻¹, the half-life [6] was 8.6 h and the logD [7] was -2.

With `CC(=O)OP(=O)([O-])C(Cl)(Cl)P(=O)([O-])OC(C)=O.[Na+].[Na+]` the K obs [1] was “Completely hydrolyzed during 1 min”, the logD [2] was -2.2 and the solubility [3] was 190 mg/mL. For the same molecule, the K obs [4] was 0.00076 min⁻¹, the half-life [4] was 15.2 h and the T1/2 [5] was “Completely hydrolyzed during 1 min”. The K obs [6] was 0.016 min⁻¹, the half-life [6] was 0.75 h and the logD [7] was -1.4.

For `O=C(OP(=O)([O-])C(Cl)(Cl)P(=O)([O-])OC(=O)c1ccccc1)c1ccccc1.[Na+].[Na+]`, the K obs [1] was “Completely hydrolyzed during 1 min”, the logD [2] was -2.3 and the solubility [3] was 6 mg/mL. The K obs [4] was 0.000049 min⁻¹, the half-life [4] was 235 h and the T1/2 [5] was “Completely hydrolyzed during 1 min”. For the same molecule, the K obs [6] was 0.00004 min⁻¹, the half-life [6] was 286 h and the logD [7] was -1.5.
